Results of several laboratories.
Lines come from different studies, so protocols differ.
KIT D816H: Mast/stem cell growth factor receptor Kit (KIT, Homo sapiens, UniProt P10721, D816H)
KIT D816V: Mast/stem cell growth factor receptor Kit (KIT, Homo sapiens, UniProt P10721, D816V)

CC/C(=N\NC(=O)NCc1cccc(O)c1)c1ccc(O)c(C)c1O  inhibition (Mast/stem cell growth factor receptor Kit (KIT, Homo sapiens, UniProt P10721, V560G); enzyme activity, inhibitor; 0.1 µM): 0.1%
CN([C@@H]1CCc2c(CC(=O)O)c3ccccc3n2C1)S(=O)(=O)c1ccc(F)cc1  remaining binding (KIT D816H; cell-free assay, competition with immobilised ligand; 1 µM): 95%
C[C@H]1CCN(c2nccc(-c3cnn4ncccc34)n2)C1  remaining binding (KIT D816V; binding; 1 µM): 100%
Cc1noc([C@H]2C[C@@H](c3ccc(C(F)(F)F)cc3)CN(C(=O)N3CCS(=O)(=O)C3)C2)n1  remaining binding (KIT D816V; cell-free assay, competition with immobilised ligand; 1 µM): 100%
Cc1cc(NC(=O)c2cccc3cc(-c4cccc5[nH]nc(N)c45)ccc23)ccc1F  activity vs control (KIT D816V; enzyme activity, inhibitor; 0.1 µM): 107%
Cc1ccc(C(=O)NCc2ccsc2)cc1C#Cc1cn(C(C)C)c2ncnc(N)c12  activity vs control (KIT D816H; enzyme activity, inhibitor; 1 µM): 11%
Nc1ncnc2occ(-c3ccc(NC(=O)Nc4cc(C(F)(F)F)ccc4F)cc3)c12  remaining signal (Mast/stem cell growth factor receptor Kit (KIT, Homo sapiens, UniProt P10721, A829P); cell-free assay, inhibitor; 20 µM): 3.7%
CNC(=O)c1ccc(Nc2ncc(C(F)(F)F)c(NCc3nccnc3N(C)S(C)(=O)=O)n2)cc1  remaining binding (KIT D816H; cell-free assay, competition with immobilised ligand; 0.1 µM): 71%
N[C@@H]1CCN(c2nccc(-c3cnn4ncccc34)n2)C1  remaining binding (Mast/stem cell growth factor receptor Kit (KIT, Homo sapiens, UniProt P10721, V559D/V654A); binding; 1 µM): 100%
